Calls of active or inactive are those of the source. The calls are words filed in the database; no cut-off is given here.
Tests used:
Plasmodium falciparum [1] = assay: Antimalarial activity against pyrimethamine/chloroquine-resistant Plasmodium falciparum W2 infected in human type A-positive erythrocytes after 48 hrs by [3H]-hypoxanthine incorporation assay; type: functional, cell-based
Summary of the method: (§1)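 Compound from 10.0 mM DMSO stock, diluted ≥1:400, then 11 concentrations in duplicate. Incubated at 37 °C under 90% N2/5% O2/5% CO2 for 48 h, then 3H-hypoxanthine added for 24 h more. CPM counted; EC50 by nonlinear regression.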

Plasmodium falciparum [2] = assay: Antimalarial activity against mefloquine/chloroquine/atovaquone/pyrimethamine-resistant Plasmodium falciparum TM90-C2B infected in human type A-positive erythrocytes after 48 hrs by [3H]-hypoxanthine incorporation assay; type: functional, cell-based; summary of the method: as §1
Plasmodium berghei [3] = assay: Antimalarial activity against Plasmodium berghei infected in human HepG2 cells after 44 hrs by luciferase assay; type: functional, cell-based; settings: HepG2, 44 h
Summary of the method: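 HepG2 cells, 75000 per well, in DMEM with 10% FBS at 37 °C, 5% CO2. 5000 Pb luciferase sporozoites from dissected mosquito salivary glands added per well for 3 h, then washed three times with PBS. Serially diluted compound added in triplicate, 44 h at 37 °C. Cells lysed, luciferase substrate added, luminescence read.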

J774 = assay: Cytotoxicity against mouse J774 cells after 72 hrs by CellTiter-96 aqueous one solution cell proliferation assay; type: cell-based; settings: J774, 72 h
Summary of the method: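 Compounds from 10 µg/mL or 20 µM top concentration, 1:2 serial dilutions over 11 concentrations, 72 h at 37 °C, 5% CO2. MTS-type reagent added for 4 h, absorbance read at 490 nm. IC50 by nonlinear regression.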

Plasmodium berghei [4] = assay: animal or person; settings: in Mus musculus, po, read-out: INH
[5] = Resistance index, ratio of EC50 for mefloquine/chloroquine/atovaquone/pyrimethamine-resistant Plasmodium falciparum TM90-C2B to EC50 for pyrimethamine/chloroquine-resistant Plasmodium falciparum W2; type: functional
[6] = Aqueous solubility of compound at pH 6.5; type: physicochemical
Plasmodium berghei [7] = assay: Antimalarial activity against blood stage form of GFP transfected Plasmodium berghei infected in mouse assessed as mouse survival day at 10 mg/kg, po administered on day 3, 4, 5 post infection by Thompson test; type: functional
Plasmodium berghei [8] = assay: Antimalarial activity against blood stage form of GFP transfected Plasmodium berghei infected in mouse assessed as protection against parasitemia at 10 mg/kg, po administered on day 3, 4, 5 post infection measured on day 30 by Thompson test; type: functional, organism-based
Summary of the method: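 Modified Thompson model: mice inoculated ip with 2×10^6 P. berghei (GFP)-infected red blood cells, parasitemia near 1% by day 3. […] Animals followed for 30 days; survival to day 30 with parasitemia below 1% counted as cure.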

Plasmodium berghei [9] = assay: animal or person; settings: in Mus musculus, po, read-out: INH; remark: listed apart in the source
Plasmodium berghei [10] = assay: Antimalarial activity against liver stage form of luciferase transfected Plasmodium berghei sporozoites infected in mouse assessed as inhibition of parasitemia at 50 mg/kg administered via oral gavage 1 hr post infection measured on day 9 by bioluminescence method relative to control; type: functional

Row | Structure (SMILES) | EC50 (Plasmodium falciparum [1]) [nM] | EC50 (Plasmodium falciparum [2]) [nM] | EC50 (Plasmodium berghei [3]) [nM] | EC50 (J774) [nM] | inhibition in vivo at 50 mg/kg (Plasmodium berghei [4]) [%] | Ratio EC50 [5] | solubility [6] [µM] | Survival (Plasmodium berghei [7]) | Activity (Plasmodium berghei [8]) | inhibition in vivo at 10 mg/kg (Plasmodium berghei [9]) [%] | inhibition in vivo at 50 mg/kg (Plasmodium berghei [10]) [%]
1 | COC(=O)c1c[nH]c2cc(CN3CCN(c4ccc(OC)cc4)CC3)c(OC)cc2c1=O | 3.4 | 860 | 10 | 16000 | 70.6 | – | – | – | – | – | –
2 | COC(=O)c1c[nH]c2cc(CN3CCN(Cc4ccccc4)CC3)c(OC)cc2c1=O | 5.5 | > 2000 | 9.3 | > 20000 | 19.3 | – | – | – | – | – | –
3 | COC(=O)c1c[nH]c2ccc(CN3CCN(c4ccc(OC)cc4)CC3)cc2c1=O | 160 | > 2000 | > 100 | > 20000 | – | – | – | – | – | – | –
4 | CCN(CC)CCCC(C)Nc1ccnc2cc(Cl)ccc12 (centres undefined) [CHLOROQUINE] | – | – | – | 47200 | – | – | – | – | – | – | –
5 | Cc1[nH]c2cc(CN3CCN(c4ccc(C(F)(F)F)cc4)CC3)ccc2c(=O)c1Cl | 140 | 1500 | – | > 20000 | – | 11 | – | – | – | – | –
6 | COC(=O)c1c[nH]c2cc(N3CCN(c4ccccc4)CC3)ccc2c1=O | 4.5 | 250 | 74 | > 20000 | – | – | < 20 | – | – | – | –
7 | COC(=O)c1c[nH]c2cc(N3CCN(c4ccc(OC)cc4)CC3)c(OC)cc2c1=O | 43 | 2000 | > 100 | > 20000 | – | 47 | – | – | – | – | –
8 | COC(=O)c1c[nH]c2cc(N3CCN(Cc4ccccc4)CC3)c(OC)cc2c1=O | 64 | 200 | – | 12000 | – | – | – | – | – | – | –
9 | COC(=O)c1c[nH]c2cc(N3CCN(Cc4ccccc4)CC3)c(C)cc2c1=O | 13 | 980 | > 100 | > 20000 | – | 75 | – | – | – | – | –
10 | Cc1[nH]c2cc(CN3CCN(c4ccc(F)cc4)CC3)ccc2c(=O)c1Cl | 39 | 52 | – | > 20000 | – | – | – | <=13 day | inactive | 11 | –
11 | COC(=O)c1c[nH]c2ccc(CN3CCN(c4ccccc4)CC3)cc2c1=O | 150 | > 2000 | 91 | > 20000 | – | – | – | – | – | – | –
12 | COC(=O)c1c[nH]c2cc(N3CCN(Cc4ccccc4)CC3)ccc2c1=O | 16 | 860 | 85 | > 20000 | – | – | – | – | – | – | –
13 | COC(=O)c1c[nH]c2cc(CCN3CCN(c4ccccc4)CC3)ccc2c1=O | 25 | 1500 | – | > 20000 | – | 60 | ≥ 80 | – | – | – | –
14 | COC(=O)c1c[nH]c2cc(CN3CCN(c4ccc(F)cc4)CC3)c(OC)cc2c1=O | 1.8 | 220 | 32 | > 20000 | 56.9 | – | – | – | – | – | –
15 | COC(=O)c1c[nH]c2cc(CN3CCN(Cc4ccccc4)CC3)ccc2c1=O | 1.4 | 150 | 44 | 10000 | 12.3 | – | ≥ 80 | – | – | – | –
16 | COC(=O)c1c[nH]c2cc(CN3CCN(c4ccc(F)cc4)CC3)c(C)cc2c1=O | 0.84 | 350 | 2.6 | 16000 | – | – | – | <=21 day | – | – | –
17 | COC(=O)c1c[nH]c2cc(CN3CCN(c4ccc(C(F)(F)F)cc4)CC3)c(C)cc2c1=O | 0.066 | 100 | – | > 20000 | – | – | – | – | – | – | –
18 | COC(=O)c1c[nH]c2cc(CN3CCN(c4ccc(F)cc4)CC3)ccc2c1=O | 1.8 | 130 | 1.1 | 2000 | – | – | – | <=21 day | inactive | – | –
19 | COC(=O)c1c[nH]c2cc(CN3CCN(Cc4ccccc4)CC3)c(C)cc2c1=O | 1.5 | 890 | 9.5 | > 20000 | 24.6 | – | – | – | – | – | –
20 | COC(=O)c1c[nH]c2cc(N3CCN(c4ccccc4)CC3)c(C)cc2c1=O | 46 | 1100 | – | 17000 | 31.6 | – | – | – | – | – | –
21 | O=c1c(Cl)c[nH]c2cc(CN3CCN(c4ccc(F)cc4)CC3)ccc12 | 1100 | > 2000 | – | > 20000 | 71.9 | – | – | – | – | – | –
22 | COC(=O)c1c[nH]c2cc(N3CCN(c4ccc(OC)cc4)CC3)ccc2c1=O | 7.8 | 150 | – | > 20000 | – | 20 | – | – | – | – | –
23 | COC(=O)c1c[nH]c2cc(N3CCN(Cc4ccc(OC)cc4)CC3)ccc2c1=O | 20 | 1300 | – | – | – | 65 | – | – | – | – | –

Row | Structure (SMILES) | EC50 (Plasmodium falciparum [1]) [nM] | EC50 (Plasmodium falciparum [2]) [nM] | EC50 (Plasmodium berghei [3]) [nM] | EC50 (J774) [nM] | inhibition in vivo at 50 mg/kg (Plasmodium berghei [4]) [%] | Ratio EC50 [5] | solubility [6] [µM] | Survival (Plasmodium berghei [7]) | Activity (Plasmodium berghei [8]) | inhibition in vivo at 10 mg/kg (Plasmodium berghei [9]) [%] | inhibition in vivo at 50 mg/kg (Plasmodium berghei [10]) [%]
24 | O=C1C(O)=C([C@H]2CC[C@H](c3ccc(Cl)cc3)CC2)C(=O)c2ccccc21 [ATOVAQUONE] | – | – | – | 28000 | – | – | – | – | Active | – | –
25 | C[C@H]1[C@@H](O)O[C@@H]2O[C@@]3(C)CC[C@H]4[C@H](C)CC[C@@H]1[C@@]24OO3 [ARTENIMOL] | – | – | – | 1500 | – | – | – | – | – | – | –
26 | O=c1c(Br)c[nH]c2cc(CN3CCN(c4ccc(F)cc4)CC3)ccc12 | 810 | > 2000 | 0.86 | > 20000 | – | – | – | <=13 day | inactive | 33 | –
27 | COC(=O)c1c[nH]c2cc(CN3CCN(Cc4ccc5c(c4)OCO5)CC3)ccc2c1=O | 160 | > 2000 | – | > 20000 | – | – | – | – | – | – | –
28 | COC(=O)c1c[nH]c2ccc(CN3CCN(c4ccc(C(F)(F)F)cc4)CC3)cc2c1=O | 45 | > 2000 | 85 | > 20000 | – | – | – | – | – | – | –
29 | COC(=O)c1c[nH]c2cc(CN3CCN(Cc4ccc(OC)cc4)CC3)c(OC)cc2c1=O | 10 | > 2000 | 52 | > 20000 | 24.6 | – | – | – | – | – | –
30 | COC(=O)c1c[nH]c2cc(CN3CCN(c4ccc(OC)cc4)CC3)ccc2c1=O | 3.6 | 220 | 0.12 | – | 39.2 | – | – | – | – | – | –
31 | COC(=O)c1c[nH]c2cc(CCN3CCN(Cc4ccccc4)CC3)ccc2c1=O | 120 | > 2000 | 160 | > 20000 | – | – | ≥ 80 | – | – | – | –
32 | COC(=O)c1c[nH]c2cc(CN3CCN(c4ccccc4)CC3)c(OC)cc2c1=O | 1.6 | 490 | 110 | > 20000 | 82.4 | – | – | – | – | – | –
33 | COC(=O)c1c[nH]c2cc(CCN3CCN(Cc4ccc(OC)cc4)CC3)ccc2c1=O | 12 | – | – | > 20000 | – | – | ≥ 80 | – | – | – | –
34 | Cc1[nH]c2cc(CN3CCN(c4ccc(F)cc4)CC3)ccc2c(=O)c1Br | – | 26 | – | > 20000 | – | – | – | <=13 day | inactive | – | –
35 | COC(=O)c1c[nH]c2cc(CN3CCN(c4ccc(OC)cc4)CC3)c(C)cc2c1=O | 0.57 | 180 | 4.1 | > 20000 | – | – | – | – | – | – | –
36 | Cc1[nH]c2cc(CN3CCN(c4ccc(C(F)(F)F)cc4)CC3)ccc2c(=O)c1Br | 120 | 95 | – | > 20000 | – | 0.8 | – | – | – | – | –
37 | COc1cc2c(=O)c(Br)c(C)[nH]c2cc1CN1CCN(c2ccc(C(F)(F)F)cc2)CC1 | 130 | > 2000 | – | > 20000 | – | – | – | – | – | – | –
38 | Cc1cc(=O)c2ccc(CN3CCN(c4ccc(F)cc4)CC3)cc2[nH]1 | 1200 | 1500 | – | > 20000 | – | 1.2 | – | – | – | – | –
39 | COC(=O)c1c[nH]c2cc(N3CCN(c4ccccc4)CC3)c(OC)cc2c1=O | 37 | 800 | – | 17000 | – | – | – | – | – | – | –
40 | COC(=O)c1c[nH]c2ccc(CN3CCN(c4ccc(F)cc4)CC3)cc2c1=O | 110 | > 2000 | – | > 20000 | – | – | – | – | – | – | –
41 | COC(=O)c1c[nH]c2cc(CN3CCN(Cc4ccc(OC)cc4)CC3)c(C)cc2c1=O | 2.4 | 1000 | – | > 20000 | – | – | – | – | – | – | –
42 | COC(=O)c1c[nH]c2cc(CN3CCN(c4ccccc4)CC3)c(C)cc2c1=O | 0.44 | 150 | 6.9 | 12000 | – | – | – | – | inactive | – | –
43 | COc1cc(NC(C)CCCN)c2ncccc2c1 (centres undefined) [PRIMAQUINE] | – | – | – | – | – | – | – | – | – | – | > 99
44 | COC(=O)c1c[nH]c2cc(CN3CCN(c4ccc(C(F)(F)F)cc4)CC3)ccc2c1=O | 0.32 | 120 | 16 | 11000 | – | – | – | <=21 day | inactive | – | –
45 | COC(=O)c1c[nH]c2cc(CN3CCN(c4ccc(C(F)(F)F)cc4)CC3)c(OC)cc2c1=O | 6.4 | 210 | 9.6 | > 20000 | – | – | – | – | – | – | –
